pIC50: −log10 of the molar value. In brackets after ≈: the same amount, converted by molar mass. Each block holds one molecule with its values, some of them ahead of it.
What was measured:
[1] = target: Phosphodiesterase 3 (Homo sapiens) (UniProt Q14432+Q13370); assay: Inhibition of PDE3 (unknown origin) at 1 uM; type: protein assay
[2] = target: High affinity cGMP-specific 3',5'-cyclic phosphodiesterase 9A (Homo sapiens) (UniProt O76083); assay: Inhibition of PDE9 (unknown origin) at 1 uM
[3] = target: 3',5'-cyclic-AMP phosphodiesterase 4D (Homo sapiens, UniProt Q08499); assay: Inhibition of human recombinant PDE4D after 1 hr by SPA in presence of radioactively labeled cAMP
3',5'-cyclic-AMP phosphodiesterase 4D, sequence (Q08499 whole entry): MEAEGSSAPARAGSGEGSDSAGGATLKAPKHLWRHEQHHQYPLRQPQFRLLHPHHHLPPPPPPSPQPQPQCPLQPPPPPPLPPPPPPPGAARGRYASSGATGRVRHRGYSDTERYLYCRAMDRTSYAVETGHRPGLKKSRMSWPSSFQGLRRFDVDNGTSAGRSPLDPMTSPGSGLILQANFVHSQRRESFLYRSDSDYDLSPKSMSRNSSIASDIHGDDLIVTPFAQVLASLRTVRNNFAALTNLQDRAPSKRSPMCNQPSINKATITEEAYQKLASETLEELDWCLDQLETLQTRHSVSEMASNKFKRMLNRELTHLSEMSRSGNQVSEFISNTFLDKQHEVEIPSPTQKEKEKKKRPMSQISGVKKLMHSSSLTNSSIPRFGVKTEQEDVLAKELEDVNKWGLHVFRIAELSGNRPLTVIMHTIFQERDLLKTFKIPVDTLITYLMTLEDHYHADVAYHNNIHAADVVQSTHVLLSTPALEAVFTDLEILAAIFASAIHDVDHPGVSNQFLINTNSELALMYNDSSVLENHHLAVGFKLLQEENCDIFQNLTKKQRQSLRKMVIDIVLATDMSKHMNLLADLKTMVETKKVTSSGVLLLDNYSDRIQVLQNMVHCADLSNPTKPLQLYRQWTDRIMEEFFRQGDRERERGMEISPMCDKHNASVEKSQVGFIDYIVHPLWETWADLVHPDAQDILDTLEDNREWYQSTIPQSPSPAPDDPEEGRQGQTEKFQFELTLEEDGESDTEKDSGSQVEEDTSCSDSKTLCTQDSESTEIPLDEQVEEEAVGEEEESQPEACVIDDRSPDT
Summary of the method: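 Recombinant human PDE4D (NM_006203) incubated 1 h with test compound up to 10 μM, 1 × 10⁻⁵ M cAMP and 0.021 MBq radiolabelled cAMP tracer. Substrate cleavage read by binding of AMP product to SPA beads. IC₅₀ is the molar concentration giving 50% inhibition of cleavage relative to controls, reported as a range.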

[4] = Cmax in human at 2.5 mg/g cream administered as single topical dose up to 14 % body surface area; type: ADME, organism-based; set-up: dose 2.5 mg/g; conditions: in vivo, 2500 mg/kg
Summary of the method: (§1)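 Healthy subjects, n = 6 per group, each given a single cutaneous dose of 2.5 mg/g cream. Treated body surface area was escalated (7, 14, 30, 53%) while the amount of cream per cm² was held constant. Plasma Cmax and AUC0–48h are reported as geometric means.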

[5] = Solubility of the compound in propylene glycol; type: physicochemical
Summary of the method: (§2)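 Compound shaken in each vehicle for 24 h at room temperature, centrifuged, and the supernatant concentration determined by HPLC.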

[6] = target: cAMP and cAMP-inhibited cGMP 3',5'-cyclic phosphodiesterase 10A (Homo sapiens) (UniProt Q9Y233); assay: Inhibition of PDE10 (unknown origin) at 1 uM
[7] = target: Phosphodiesterase 8 (Homo sapiens) (UniProt O95263+O60658); assay: Inhibition of PDE8 (unknown origin) at 1 uM; type: protein assay
Phosphodiesterase 8 (Homo sapiens), sequence (O60658 whole entry, looked up): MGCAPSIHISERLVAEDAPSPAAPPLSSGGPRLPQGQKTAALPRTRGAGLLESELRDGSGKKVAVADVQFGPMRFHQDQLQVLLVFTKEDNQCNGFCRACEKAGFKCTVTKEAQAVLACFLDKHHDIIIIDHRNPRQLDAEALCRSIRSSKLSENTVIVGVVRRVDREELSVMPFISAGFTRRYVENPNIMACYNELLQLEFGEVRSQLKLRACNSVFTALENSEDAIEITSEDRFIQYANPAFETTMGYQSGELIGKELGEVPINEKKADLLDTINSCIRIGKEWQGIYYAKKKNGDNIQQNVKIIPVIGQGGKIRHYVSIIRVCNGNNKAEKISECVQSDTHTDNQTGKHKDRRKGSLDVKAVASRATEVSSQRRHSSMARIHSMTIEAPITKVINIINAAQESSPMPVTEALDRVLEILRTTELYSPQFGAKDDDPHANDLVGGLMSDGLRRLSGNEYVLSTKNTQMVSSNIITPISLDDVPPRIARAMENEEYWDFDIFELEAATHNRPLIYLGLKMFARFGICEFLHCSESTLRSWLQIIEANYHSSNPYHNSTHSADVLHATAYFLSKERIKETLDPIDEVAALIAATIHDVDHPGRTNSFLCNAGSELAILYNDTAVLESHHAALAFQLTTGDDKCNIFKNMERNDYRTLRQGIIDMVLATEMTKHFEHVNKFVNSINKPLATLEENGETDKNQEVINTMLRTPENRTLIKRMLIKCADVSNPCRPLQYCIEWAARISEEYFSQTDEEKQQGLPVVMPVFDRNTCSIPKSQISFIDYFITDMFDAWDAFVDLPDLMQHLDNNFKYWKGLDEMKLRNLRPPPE
Phosphodiesterase 8 (Homo sapiens), sequence (O95263 whole entry, looked up): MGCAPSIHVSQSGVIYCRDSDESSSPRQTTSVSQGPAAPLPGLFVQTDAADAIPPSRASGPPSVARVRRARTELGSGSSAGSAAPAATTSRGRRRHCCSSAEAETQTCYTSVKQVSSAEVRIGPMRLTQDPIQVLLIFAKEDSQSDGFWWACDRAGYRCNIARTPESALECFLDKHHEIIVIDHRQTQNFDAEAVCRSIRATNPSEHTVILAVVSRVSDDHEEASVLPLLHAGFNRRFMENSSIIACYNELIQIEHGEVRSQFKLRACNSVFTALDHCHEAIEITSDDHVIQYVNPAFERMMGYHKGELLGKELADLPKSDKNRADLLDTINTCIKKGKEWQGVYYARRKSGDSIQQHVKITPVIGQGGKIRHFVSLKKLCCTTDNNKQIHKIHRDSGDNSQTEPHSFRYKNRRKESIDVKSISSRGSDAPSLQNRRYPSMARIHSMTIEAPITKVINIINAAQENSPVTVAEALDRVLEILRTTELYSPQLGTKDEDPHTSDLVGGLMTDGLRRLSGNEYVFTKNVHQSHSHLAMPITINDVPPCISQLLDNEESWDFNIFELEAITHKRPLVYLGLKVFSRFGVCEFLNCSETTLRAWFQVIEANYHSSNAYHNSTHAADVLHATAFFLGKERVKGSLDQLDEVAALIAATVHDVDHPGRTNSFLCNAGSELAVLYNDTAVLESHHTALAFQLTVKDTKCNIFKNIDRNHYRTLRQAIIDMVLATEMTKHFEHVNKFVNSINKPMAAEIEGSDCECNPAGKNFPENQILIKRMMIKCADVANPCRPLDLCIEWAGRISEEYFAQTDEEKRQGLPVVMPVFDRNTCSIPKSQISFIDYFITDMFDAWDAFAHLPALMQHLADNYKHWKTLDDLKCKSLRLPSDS

[8] = tested on: Mus musculus; assay: Antiinflammatory activity in topical allergic contact dermatitis mouse model assessed as inhibition of TNFalpha in tissue at 0.01 mg administered topically; type: functional
[9] = tested on: Mus musculus; assay: Antiinflammatory activity in topical allergic contact dermatitis mouse model assessed as inhibition of TNFalpha in tissue at 0.1 mg administered topically; type: functional
[10] = tested on: Homo sapiens; assay: Toxicity in human assessed as emesis at 2.5 mg/g cream administered as single topical dose up to 7 to 53 % body surface area; type: organism-based; conditions: in vivo, topical_or_ocular
Summary of the method: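 First-in-man safety, tolerability and pharmacokinetic study with single ascending and multiple cutaneous doses of 2.5 mg/g cream. Dose was escalated by enlarging the treated body surface area up to 53%, and emesis cases were recorded.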

[11] = Cmax in human at 2.5 mg/g cream administered as single topical dose up to 53 % body surface area; type: ADME, organism-based; set-up: dose 2.5 mg/g; conditions: in vivo, 2500 mg/kg; summary of the method: as §1
[12] = tested on: Mus musculus; assay: Antiinflammatory activity in topical allergic contact dermatitis mouse model assessed as inhibition of TNFalpha in tissue at 0.001 mg administered topically; type: functional
[13] = Solubility of the compound in medium chain triglyceride; type: physicochemical; summary of the method: as §2
[14] = target: cGMP-specific 3',5'-cyclic phosphodiesterase (Homo sapiens) (UniProt O76074); assay: Inhibition of PDE5 (unknown origin) at 1 uM
[15] = AUC (0 to 48 hrs) in human at 2.5 mg/g cream administered as single topical dose up to 30 % body surface area; type: ADME, organism-based; set-up: time < 48 hr, dose 2.5 mg/g; conditions: plasma, 2500 mg/kg; summary of the method: as §1
[16] = Solubility of the compound in propylene glycol-water at 75:25 ratio after 24 hrs at room temperature; type: physicochemical; conditions: propylene glycol-water 75:25; summary of the method: as §2
[17] = Cmax in human at 2.5 mg/g cream administered as single topical dose up to 30 % body surface area; type: ADME, organism-based; set-up: dose 2.5 mg/g; conditions: in vivo, 2500 mg/kg; summary of the method: as §1
[18] = Toxicity in iv dosed ferret assessed as signs of nausea measured up to 2 hrs post dose; type: organism-based, Mustela putorius furo; conditions: in vivo
Summary of the method: (§3)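 Ferrets dosed iv at 0.03–1.0 mg/kg alongside vehicle groups, then observed for 2 h. Recorded: emetic episodes and prodromic signs of nausea, number of animals retching and vomiting, latency to first retch and vomit, and counts of retches and vomits.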

[19] = AUC (0 to 48 hrs) in human at 2.5 mg/g cream administered as single topical dose up to 7 % body surface area; type: ADME, organism-based; set-up: dose 2.5 mg/g, time < 48 hr; conditions: plasma, 2500 mg/kg; summary of the method: as §1
[20] = Solubility of the compound in 20 % hydroxypropyl-beta-cyclodextrin in water after 1 hr at room temperature; type: physicochemical
Summary of the method: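 Compound shaken in the vehicle for 1 h at room temperature, centrifuged, and the supernatant concentration determined by HPLC.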

[21] = AUC (0 to 48 hrs) in human at 2.5 mg/g cream administered as single topical dose up to 53 % body surface area; type: ADME, organism-based; set-up: time < 48 hr, dose 2.5 mg/g; conditions: plasma, 2500 mg/kg; summary of the method: as §1
[22] = Cmax in human at 2.5 mg/g cream administered as single topical dose up to 7 % body surface area; type: ADME, organism-based; set-up: dose 2.5 mg/g; conditions: in vivo, 2500 mg/kg; summary of the method: as §1
[23] = Solubility of the compound in 0.067 M phosphate buffer at pH 7.4; type: physicochemical
Summary of the method: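 Compound shaken in 0.067 M phosphate buffer, pH 7.4, for 24 h at room temperature; after centrifugation, supernatant concentration determined by HPLC.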

[24] = Solubility of the compound in propylene glycol-water at 50:50 ratio after 24 hrs at room temperature; type: physicochemical; conditions: propylene glycol-water 50:50; summary of the method: as §2
[25] = target: Phosphodiesterase 1 (Homo sapiens) (UniProt P54750+Q01064+Q14123); assay: Inhibition of PDE1 (unknown origin) at 1 uM; type: protein assay
[26] = tested on: PBMC; assay: Inhibition of LPS-induced TNFalpha release in human PBMC preincubated for 30 mins before LPS stimulation measured after 18 hrs by TR-FRET assay; type: functional, cell-based
Summary of the method: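 PBMCs isolated from buffy coats (blood diluted 1:1 with saline, Lymphoprep). Supernatant TNF-α measured by TR-FRET (665/620 nm). IC₅₀ taken from inhibition curves, with LPS-stimulated and unstimulated wells as controls.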

[27] = target: Dual 3',5'-cyclic-AMP and -GMP phosphodiesterase 11A (Homo sapiens) (UniProt Q9HCR9); assay: Inhibition of PDE11 (unknown origin) at 1 uM
Dual 3',5'-cyclic-AMP and -GMP phosphodiesterase 11A (Homo sapiens), sequence (Q9HCR9 whole entry, looked up): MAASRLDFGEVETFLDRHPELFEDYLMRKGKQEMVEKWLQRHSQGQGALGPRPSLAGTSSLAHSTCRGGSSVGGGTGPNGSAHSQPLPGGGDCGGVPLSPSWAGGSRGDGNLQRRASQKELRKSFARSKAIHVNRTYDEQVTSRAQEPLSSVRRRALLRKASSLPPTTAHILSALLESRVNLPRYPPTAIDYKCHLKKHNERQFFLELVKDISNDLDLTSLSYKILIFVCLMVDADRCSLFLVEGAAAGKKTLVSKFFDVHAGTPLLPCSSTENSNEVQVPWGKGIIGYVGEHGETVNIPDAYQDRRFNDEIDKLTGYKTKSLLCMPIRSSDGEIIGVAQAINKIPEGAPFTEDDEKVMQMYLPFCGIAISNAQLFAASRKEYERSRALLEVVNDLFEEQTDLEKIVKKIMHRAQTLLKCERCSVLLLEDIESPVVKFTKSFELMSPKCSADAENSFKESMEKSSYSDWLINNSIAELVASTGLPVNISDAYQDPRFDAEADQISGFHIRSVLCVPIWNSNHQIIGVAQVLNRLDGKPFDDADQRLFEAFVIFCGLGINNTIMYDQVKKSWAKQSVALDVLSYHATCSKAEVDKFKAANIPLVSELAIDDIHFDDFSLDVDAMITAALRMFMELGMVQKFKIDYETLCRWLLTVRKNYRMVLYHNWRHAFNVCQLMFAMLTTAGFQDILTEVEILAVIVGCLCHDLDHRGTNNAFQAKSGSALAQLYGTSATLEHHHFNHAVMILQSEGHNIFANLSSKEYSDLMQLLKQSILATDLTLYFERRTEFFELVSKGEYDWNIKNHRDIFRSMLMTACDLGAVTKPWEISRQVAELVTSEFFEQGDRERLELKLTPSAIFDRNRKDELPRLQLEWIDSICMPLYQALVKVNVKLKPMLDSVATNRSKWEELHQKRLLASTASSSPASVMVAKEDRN

[28] = Solubility of the compound in propylene glycol-water at 25:75 ratio after 24 hrs at room temperature; type: physicochemical; conditions: propylene glycol-water 25:75; summary of the method: as §2
[29] = tested on: Mus musculus; assay: Antiinflammatory activity in topical allergic contact dermatitis mouse model assessed as inhibition of TNFalpha in tissue compound administered topically; type: functional, organism-based
[30] = AUC (0 to 48 hrs) in human at 2.5 mg/g cream administered as single topical dose up to 14 % body surface area; type: ADME, organism-based; set-up: time < 48 hr, dose 2.5 mg/g; conditions: plasma, 2500 mg/kg; summary of the method: as §1
[31] = target: High affinity 3',5'-cyclic-AMP phosphodiesterase 7A (Homo sapiens) (UniProt Q13946); assay: Inhibition of PDE7 (unknown origin) at 1 uM
High affinity 3',5'-cyclic-AMP phosphodiesterase 7A (Homo sapiens), sequence (Q13946 whole entry): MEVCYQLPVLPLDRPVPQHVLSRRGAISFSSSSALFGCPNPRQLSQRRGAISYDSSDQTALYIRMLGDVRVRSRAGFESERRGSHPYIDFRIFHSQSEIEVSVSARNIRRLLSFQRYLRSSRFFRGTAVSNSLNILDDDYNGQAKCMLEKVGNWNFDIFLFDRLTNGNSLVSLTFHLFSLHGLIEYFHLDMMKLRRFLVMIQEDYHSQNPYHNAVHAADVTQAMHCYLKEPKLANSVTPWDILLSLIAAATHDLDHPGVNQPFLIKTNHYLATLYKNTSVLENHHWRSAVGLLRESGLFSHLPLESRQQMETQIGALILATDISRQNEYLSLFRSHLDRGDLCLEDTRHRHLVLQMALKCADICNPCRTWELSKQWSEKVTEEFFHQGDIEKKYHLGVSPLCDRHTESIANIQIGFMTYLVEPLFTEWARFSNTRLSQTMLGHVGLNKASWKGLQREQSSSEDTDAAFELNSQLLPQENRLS

[32] = target: cGMP-dependent 3',5'-cyclic phosphodiesterase (Homo sapiens) (UniProt O00408); assay: Inhibition of PDE2 (unknown origin) at 1 uM
cGMP-dependent 3',5'-cyclic phosphodiesterase (Homo sapiens), sequence (O00408 whole entry): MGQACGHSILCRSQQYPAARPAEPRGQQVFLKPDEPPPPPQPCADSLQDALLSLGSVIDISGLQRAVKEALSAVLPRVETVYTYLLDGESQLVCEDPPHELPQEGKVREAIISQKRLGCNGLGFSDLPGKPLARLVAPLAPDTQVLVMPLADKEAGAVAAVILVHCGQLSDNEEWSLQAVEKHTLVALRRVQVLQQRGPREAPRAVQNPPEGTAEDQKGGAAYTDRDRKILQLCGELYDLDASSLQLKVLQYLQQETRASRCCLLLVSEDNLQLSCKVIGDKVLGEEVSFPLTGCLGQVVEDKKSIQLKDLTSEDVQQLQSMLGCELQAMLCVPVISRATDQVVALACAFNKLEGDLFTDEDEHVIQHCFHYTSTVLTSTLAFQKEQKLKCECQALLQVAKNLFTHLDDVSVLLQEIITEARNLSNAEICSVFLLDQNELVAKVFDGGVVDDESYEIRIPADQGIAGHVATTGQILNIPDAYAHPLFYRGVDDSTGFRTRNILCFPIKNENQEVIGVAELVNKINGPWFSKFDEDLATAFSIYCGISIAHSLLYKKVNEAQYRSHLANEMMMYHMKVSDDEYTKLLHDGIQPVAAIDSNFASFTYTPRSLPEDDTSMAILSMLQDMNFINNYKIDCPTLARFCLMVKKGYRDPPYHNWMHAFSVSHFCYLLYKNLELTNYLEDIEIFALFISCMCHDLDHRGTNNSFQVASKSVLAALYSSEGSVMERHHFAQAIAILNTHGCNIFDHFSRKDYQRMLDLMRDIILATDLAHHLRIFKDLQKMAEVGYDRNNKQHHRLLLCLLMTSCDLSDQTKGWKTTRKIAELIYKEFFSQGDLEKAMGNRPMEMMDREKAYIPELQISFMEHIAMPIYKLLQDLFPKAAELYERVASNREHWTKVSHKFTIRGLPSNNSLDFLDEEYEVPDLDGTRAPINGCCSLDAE

[33] = Toxicity in iv dosed ferret assessed as emesis measured up to 2 hrs post dose; type: organism-based, Mustela putorius furo; conditions: in vivo; summary of the method: as §3
[34] = Genotoxicity in p53 competent human TK6 cells after 24 hrs by GreenScreen HC assay; type: toxicity, cell-based; conditions: tk6, 24 h

Compound: CCCNC(=O)COc1c(C(=O)Cc2c(Cl)cncc2Cl)ccc(OC)c1OC
inhibition [1]: < 10% | inhibition [2]: < 10% | pIC50 [3]: 8.30 | Cmax [4]: 0.754 ng/mL | solubility [5]: 24 mg/mL (≈ 54.4 mM) | inhibition [6]: < 10% | inhibition [7]: < 10% | inhibition (INH) [8]: 91% | inhibition (INH) [9]: 100% | Activity [10]: Non-toxic | Cmax [11]: 5.07 ng/mL | inhibition (INH) [12]: 33% | solubility [13]: 6700 µg/mL (≈ 15.2 mM) | inhibition [14]: < 10% | AUC(0-t) at 48 h [15]: 49.2 ng·h/mL | solubility at 24 h [16]: 5600 µg/mL | Cmax [17]: 2.39 ng/mL | MTD at 2 h [18]: 1 mg/kg | AUC(0-t) at 48 h [19]: 5.45 ng·h/mL | solubility at 1 h [20]: 220 µg/mL (≈ 0.499 mM) | AUC(0-t) at 48 h [21]: 100 ng·h/mL | Cmax [22]: 0.279 ng/mL | solubility [23]: 14 µg/mL (≈ 0.0317 mM) | solubility at 24 h [24]: 1300 µg/mL | inhibition [25]: < 10% | pIC50 [26]: 7.80 | inhibition [27]: < 10% | solubility at 24 h [28]: 135 µg/mL | inhibition [29]: Dose-dependent effect | AUC(0-t) at 48 h [30]: 14.9 ng·h/mL | inhibition [31]: < 10% | inhibition [32]: < 10% | MTD at 2 h [33]: 1 mg/kg

Compound: COc1ccc(C(=O)Cc2c(Cl)cncc2Cl)c(OCCc2ccccc2)c1OC
pIC50 [3]: 7.82 | pIC50 [26]: 7.59

Compound: COc1ccc(C(=O)Cc2c(Cl)cncc2Cl)c(OC)c1OCC1CC1
pIC50 [3]: 6.67 | pIC50 [26]: 6.25

Compound: COc1ccc(C(=O)Cc2c(Cl)cncc2Cl)c(OCCCc2ccccc2)c1OC
pIC50 [3]: 7.35 | pIC50 [26]: 6.64

Compound: COc1ccc(C(=O)Cc2c(Cl)cncc2Cl)c(OCC(=O)N(C)c2ccccc2)c1OC
pIC50 [3]: 7.21 | pIC50 [26]: 6.95

Compound: CCOc1c(OC)ccc(C(=O)Cc2c(Cl)cncc2Cl)c1OC
pIC50 [3]: 7.09 | pIC50 [26]: 6.59

Compound: COc1ccc(C(=O)Cc2c(Cl)cncc2Cl)c(OCCc2ccc(C(=O)O)cc2)c1OC
pIC50 [3]: 7.77 | pIC50 [26]: 6.87

Compound: COc1ccc(C(=O)Cc2c(Cl)cncc2Cl)c(OC)c1OC1CCCC1
pIC50 [3]: 5.70 | pIC50 [26]: 5.02

More lines, in order of rising pIC50 [3], values ahead:

pIC50 [3]: 7.89
Compound: COCCNC(=O)COc1c(C(=O)Cc2c(Cl)cncc2Cl)ccc(OC)c1OC
Activity [34]: Non-toxic | pIC50 [26]: 7.77

pIC50 [3]: 7.89
Compound: COc1ccc(C(=O)Cc2c(Cl)cncc2Cl)cc1OC
pIC50 [26]: 7.96

pIC50 [3]: 8.10
Compound: COc1ccc(C(=O)Cc2c(Cl)cncc2Cl)c(OCCc2ccc(O)cc2)c1OC
pIC50 [26]: 7.52

pIC50 [3]: 8.30
Compound: COc1ccc(C(=O)Cc2c(Cl)c[n+]([O-])cc2Cl)c(OCC(=O)NCc2ccccc2)c1OC
pIC50 [26]: 7.96

pIC50 [3]: 9.00
Compound: COc1ccc(C(=O)Cc2c(Cl)cncc2Cl)c(OCC(=O)Nc2ccccc2)c1OC
pIC50 [26]: 8.40
